Publication PMC11758009 (Scientific Reports, 2025)

What was measured:
[1] = target: T1, LAT1 (Homo sapiens, UniProt Q01650); assay: Temperature-dependent uptake of 14C-labeled compound in HEK293-hLAT1 cells; assay type: cell-based; conditions: 1 µM 14C-labeled compound, 1 min, 37 °C vs on ice
In short: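 HEK293-hLAT1 cells in Na⁺-free HBSS given 1 µM ¹⁴C-labelled test compound, or 1 µM L-[¹⁴C]leucine for comparison, for 1 min on ice or at 37 °C. Cell-associated radioactivity measured by scintillation counting of the lysate.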
Target sequence in this assay (Q01650 whole entry): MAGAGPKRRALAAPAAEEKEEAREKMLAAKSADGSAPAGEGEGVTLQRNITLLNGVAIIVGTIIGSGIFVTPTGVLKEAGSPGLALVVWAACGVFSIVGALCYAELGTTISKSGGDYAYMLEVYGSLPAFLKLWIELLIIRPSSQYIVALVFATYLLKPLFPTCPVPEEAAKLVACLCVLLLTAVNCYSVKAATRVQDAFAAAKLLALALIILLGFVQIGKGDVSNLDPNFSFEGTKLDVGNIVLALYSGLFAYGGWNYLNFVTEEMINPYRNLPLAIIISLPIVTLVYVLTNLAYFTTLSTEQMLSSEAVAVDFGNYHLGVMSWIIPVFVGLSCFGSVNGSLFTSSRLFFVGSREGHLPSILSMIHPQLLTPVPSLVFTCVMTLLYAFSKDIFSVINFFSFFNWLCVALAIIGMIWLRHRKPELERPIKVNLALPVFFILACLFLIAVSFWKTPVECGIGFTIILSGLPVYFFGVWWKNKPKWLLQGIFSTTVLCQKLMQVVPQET
Target sequence in this assay (P08195 103-630 partner): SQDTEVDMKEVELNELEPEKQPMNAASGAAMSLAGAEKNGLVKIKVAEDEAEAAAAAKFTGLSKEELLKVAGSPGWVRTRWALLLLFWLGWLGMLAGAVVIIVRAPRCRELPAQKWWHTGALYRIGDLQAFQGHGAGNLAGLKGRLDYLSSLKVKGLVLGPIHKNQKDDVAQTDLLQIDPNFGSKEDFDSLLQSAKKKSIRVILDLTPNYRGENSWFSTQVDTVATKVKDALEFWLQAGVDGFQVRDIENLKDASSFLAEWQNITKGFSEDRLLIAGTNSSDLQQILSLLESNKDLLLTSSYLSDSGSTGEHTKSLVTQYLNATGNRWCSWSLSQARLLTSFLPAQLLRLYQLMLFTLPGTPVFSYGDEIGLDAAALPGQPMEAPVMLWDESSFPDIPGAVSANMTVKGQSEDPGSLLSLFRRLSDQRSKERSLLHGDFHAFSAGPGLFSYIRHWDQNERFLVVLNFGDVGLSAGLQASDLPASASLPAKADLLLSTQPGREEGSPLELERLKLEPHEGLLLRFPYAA

[2] = target: ASCT2 (Homo sapiens, UniProt Q15758); assay: Xenopus oocyte expression system, L-[14C]alanine uptake by ASCT2; assay type: cell-based; conditions: 1 and 10 µM compound; 50 µM substrate; 30 min; ND96
Chain of ASCT2 (Q15758 whole entry): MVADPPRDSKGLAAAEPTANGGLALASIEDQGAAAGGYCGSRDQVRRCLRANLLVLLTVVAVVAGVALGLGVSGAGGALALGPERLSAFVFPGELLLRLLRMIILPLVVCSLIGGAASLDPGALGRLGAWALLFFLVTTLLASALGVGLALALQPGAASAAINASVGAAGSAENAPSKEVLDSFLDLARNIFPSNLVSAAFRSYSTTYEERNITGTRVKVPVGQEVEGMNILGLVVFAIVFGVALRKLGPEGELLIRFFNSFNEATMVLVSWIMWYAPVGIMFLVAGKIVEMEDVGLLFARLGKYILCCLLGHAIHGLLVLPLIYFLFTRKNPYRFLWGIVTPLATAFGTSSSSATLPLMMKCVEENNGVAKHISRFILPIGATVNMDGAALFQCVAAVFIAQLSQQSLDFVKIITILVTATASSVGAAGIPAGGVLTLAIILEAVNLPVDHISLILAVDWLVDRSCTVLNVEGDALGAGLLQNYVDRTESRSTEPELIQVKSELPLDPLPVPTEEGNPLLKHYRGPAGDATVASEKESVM
In short: (§1)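 Defolliculated Xenopus laevis oocytes injected with transporter cRNA (25 ng/oocyte), assayed 2–4 days after injection. Uptake at room temperature of 50 µM radiolabelled substrate with test compound at 1 or 10 µM. Buffers were ND96 (pH 7.5) for Na⁺-dependent transport, or a Na⁺-free version with choline chloride. Scintillation counting; mean ± S.D., n = 5–13, three independent oocyte batches.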

[3] = target: SNAT1 (Homo sapiens, UniProt Q9H2H9); assay: Xenopus oocyte expression system, L-[14C]alanine uptake by SNAT1; assay type: cell-based; conditions: 1 and 10 µM compound; 50 µM substrate; 30 min; ND96
In short: as §1

[4] = test system: HEK293-hLAT1 cells; assay: Cell proliferation assay; assay type: cell-based; conditions: Homo sapiens, 72 h, read-out: GI50 (proliferation)
In short: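 HEK293 cells stably expressing human LAT1, kept in MEM with 10% FBS, non-essential amino acids and G418 (0.9 mg/mL) at 37 °C and 5% CO₂. Seeded at 1.5 × 10³ cells/well on poly-D-lysine and treated next day with test compound (0.003–30 µM) for 72 h. CCK-8 read-out. Inhibition = (C–T)/(C–T₀) × 100, with T₀ at 0 h. GI50 from curve fit; mean ± S.D., n = 4.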

[5] = test system: biliary tract cancer; conditions: phase II, patients with biliary tract cancer; cited from earlier work
[6] = target: B^0AT1 (Homo sapiens, UniProt Q695T7); assay: Xenopus oocyte expression system, L-[14C]leucine uptake by B0AT1; assay type: cell-based; conditions: 1 and 10 µM compound; 50 µM substrate; 30 min; ND96
In short: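 B⁰AT1 cRNA (25 ng/oocyte) co-injected with equimolar collectrin cRNA into defolliculated Xenopus laevis oocytes, assayed 2–4 days later. Uptake of 50 µM L-[¹⁴C]leucine over 30 min at room temperature in ND96 (pH 7.5), with test compound at 1 or 10 µM. Water-injected oocytes served as controls. Scintillation counting; mean ± S.D., n = 5–13, three oocyte batches.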

[7] = target: T1, LAT1; assay: Sustained inhibition assay; assay type: cell-based; conditions: reduction in inhibition over first 10 min after washout relative to 0 min
In short: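 HEK293-hLAT1 cells exposed to test compound or 0.6% DMSO control in culture medium for 30 min at 37 °C. Washed three times and kept in fresh medium for 0, 10, 20, 30 or 60 min or 24 h. Then rinsed with Na⁺-free HBSS and given 1 µM L-[¹⁴C]leucine for 1 min. Uptake taken as % of control at each time. Reduction rate = (%uptake 10 min – %uptake 0 min)/(100 – %uptake 0 min) × 100. Three independent experiments, each in quadruplicate.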
Target sequence in this assay (Q01650 whole entry): as the sequence (Q01650 whole entry) above
Target sequence in this assay (P08195 103-630 partner): as the sequence (P08195 103-630 partner) above

[8] = target: SNAT3 (Homo sapiens, UniProt Q99624); assay: Xenopus oocyte expression system, L-[14C]glutamine uptake by SNAT3; assay type: cell-based; conditions: 1 and 10 µM compound; 50 µM substrate; 30 min; ND96
Chain of SNAT3 (Q99624 whole entry): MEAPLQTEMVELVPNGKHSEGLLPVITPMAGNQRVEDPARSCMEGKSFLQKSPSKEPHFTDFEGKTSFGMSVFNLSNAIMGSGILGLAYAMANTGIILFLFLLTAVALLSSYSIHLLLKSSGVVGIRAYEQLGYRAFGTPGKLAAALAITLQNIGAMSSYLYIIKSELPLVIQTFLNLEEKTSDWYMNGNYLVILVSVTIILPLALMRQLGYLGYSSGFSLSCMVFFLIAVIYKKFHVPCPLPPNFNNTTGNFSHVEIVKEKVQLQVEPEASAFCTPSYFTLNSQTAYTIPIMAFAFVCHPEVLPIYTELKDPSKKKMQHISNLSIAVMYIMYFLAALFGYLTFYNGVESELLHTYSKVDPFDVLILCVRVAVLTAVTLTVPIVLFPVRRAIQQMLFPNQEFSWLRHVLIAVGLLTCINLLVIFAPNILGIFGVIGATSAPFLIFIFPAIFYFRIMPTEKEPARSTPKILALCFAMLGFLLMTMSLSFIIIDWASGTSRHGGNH
In short: as §1

[9] = target: SNAT5 (Homo sapiens, UniProt Q8WUX1); assay: Xenopus oocyte expression system, L-[14C]glutamine uptake by SNAT5; assay type: cell-based; conditions: 1 and 10 µM compound; 50 µM substrate; 30 min; ND96
Chain of SNAT5 (Q8WUX1 whole entry): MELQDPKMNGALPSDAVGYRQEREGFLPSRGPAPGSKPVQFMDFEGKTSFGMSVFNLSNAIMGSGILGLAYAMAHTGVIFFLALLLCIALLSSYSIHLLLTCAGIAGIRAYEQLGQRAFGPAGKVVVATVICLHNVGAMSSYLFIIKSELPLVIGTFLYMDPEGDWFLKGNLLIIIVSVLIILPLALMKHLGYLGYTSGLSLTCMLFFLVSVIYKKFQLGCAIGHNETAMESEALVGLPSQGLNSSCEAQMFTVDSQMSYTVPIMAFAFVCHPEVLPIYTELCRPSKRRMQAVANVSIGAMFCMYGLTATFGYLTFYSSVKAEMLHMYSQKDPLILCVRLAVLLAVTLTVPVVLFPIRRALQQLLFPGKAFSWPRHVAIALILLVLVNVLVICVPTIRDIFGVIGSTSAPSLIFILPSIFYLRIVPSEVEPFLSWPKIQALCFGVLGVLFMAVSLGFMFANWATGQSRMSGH
In short: as §1

[10] = test system: b^0,+; assay: Xenopus oocyte expression system, L-[14C]cystine uptake by b0,+; assay type: cell-based; conditions: 1 and 10 µM compound; 50 µM substrate; 30 min; Na+-free
In short: (§2)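 Defolliculated Xenopus laevis oocytes injected with transporter cRNA (25 ng/oocyte) or with water as control, assayed 2–4 days after injection. Uptake over 30 min at room temperature of 50 µM labelled substrate: L-[¹⁴C]leucine for ATB0,+, L-[¹⁴C]tyrosine for TAT1, L-[¹⁴C]cystine for b0,+. Test compound at 1 or 10 µM. Scintillation counting; mean ± S.D., n = 5–13, three oocyte batches.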

[11] = target: SNAT2 (Homo sapiens, UniProt Q96QD8); assay: Xenopus oocyte expression system, L-[14C]alanine uptake by SNAT2; assay type: cell-based; conditions: 1 and 10 µM compound; 50 µM substrate; 30 min; ND96
In short: as §1

[12] = test system: S2-LAT2 cells; conditions: LAT2-expressing cells; cited from earlier work
[13] = liver; cited from earlier work
[14] = target: y^+LAT2 (Homo sapiens, UniProt Q92536); assay: Xenopus oocyte expression system, L-[14C]leucine uptake by y+LAT2; assay type: cell-based; conditions: 1 and 10 µM compound; 50 µM substrate; 30 min; ND96
In short: (§3)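 Defolliculated Xenopus laevis oocytes injected with transporter cRNA (25 ng/oocyte) plus equimolar 4F2hc cRNA, and assayed 2–4 days later. Uptake of 50 µM L-[¹⁴C]leucine at room temperature with test compound at 1 or 10 µM. Buffers were ND96 (pH 7.5) or a Na⁺-free version with choline chloride in place of NaCl. Scintillation counting; mean ± S.D., n = 5–13, three oocyte batches.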

[15] = target: T1, LAT1; assay: Inhibition of L-[14C]leucine uptake in HEK293-hLAT1 cells; assay type: cell-based
In short: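 HEK293-hLAT1 cells grown 2 days on poly-D-lysine, then preincubated 10 min at 37 °C in Na⁺-free choline-HBSS (HEPES, pH 7.4). L-[¹⁴C]leucine (1–400 µM) uptake for 1 min, with test compound added from DMSO alongside the substrate at two levels (0.1/0.5 or 1/5 µM) or with DMSO alone. Cells washed ice-cold, lysed in NaOH, counted by scintillation, normalised to BCA protein. Michaelis–Menten and Lineweaver–Burk fits gave Ki; mean ± S.D., n = 4.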
Target sequence in this assay (Q01650 whole entry): as the sequence (Q01650 whole entry) above
Target sequence in this assay (P08195 103-630 partner): as the sequence (P08195 103-630 partner) above

[16] = target: human LAT2 (Homo sapiens, UniProt Q9UHI5); assay: Inhibition of L-[14C]alanine uptake in HEK293-hLAT2 cells; assay type: cell-based; conditions: 0.1, 1 and 10 µM compound, 1 µM L-[14C]alanine
Chain of human LAT2 (Q9UHI5 whole entry): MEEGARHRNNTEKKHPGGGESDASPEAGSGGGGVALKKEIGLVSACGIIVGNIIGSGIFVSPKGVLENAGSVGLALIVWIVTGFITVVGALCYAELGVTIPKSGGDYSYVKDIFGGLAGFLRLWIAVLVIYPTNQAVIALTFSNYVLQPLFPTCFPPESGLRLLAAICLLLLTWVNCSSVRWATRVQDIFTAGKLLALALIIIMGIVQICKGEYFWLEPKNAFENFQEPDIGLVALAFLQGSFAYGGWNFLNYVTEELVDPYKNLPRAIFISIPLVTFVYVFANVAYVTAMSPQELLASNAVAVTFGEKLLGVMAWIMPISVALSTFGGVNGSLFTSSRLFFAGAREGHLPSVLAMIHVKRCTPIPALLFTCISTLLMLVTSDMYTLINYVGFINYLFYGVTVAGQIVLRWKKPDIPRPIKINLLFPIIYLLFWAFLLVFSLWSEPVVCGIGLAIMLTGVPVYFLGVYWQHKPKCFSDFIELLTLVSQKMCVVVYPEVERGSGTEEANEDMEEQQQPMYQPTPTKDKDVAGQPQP
Chain of human LAT2 (P08195 103-630 partner): as the sequence (P08195 103-630 partner) above
In short: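 Stable HEK293-hLAT2 cells were seeded at 2.4 × 10⁵ cells/well on poly-D-lysine and grown 2 days. They were pre-incubated 10 min at 37 °C in Na⁺-free HBSS (choline chloride, 25 mM HEPES, pH 7.4). Uptake of 1 µM L-[¹⁴C]alanine ran for 1 min, with test compound (from DMSO stocks) added together with substrate. Cells were washed ice-cold, lysed in 0.1 N NaOH, counted by liquid scintillation, and lysate protein was measured by BCA.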

[17] = target: ATB^0,+ (Homo sapiens, UniProt Q9UN76); assay: Xenopus oocyte expression system, L-[14C]leucine uptake by ATB0,+; assay type: cell-based; conditions: 1 and 10 µM compound; 50 µM substrate; 30 min; ND96
In short: as §2

[18] = patients with advanced solid tumors; cited from earlier work
[19] = target: LAT4 (Homo sapiens, UniProt Q8N370); assay: Xenopus oocyte expression system, L-[14C]leucine uptake by LAT4; assay type: cell-based; conditions: 1 and 10 µM compound; 50 µM substrate; 30 min
Chain of LAT4 (Q8N370 whole entry): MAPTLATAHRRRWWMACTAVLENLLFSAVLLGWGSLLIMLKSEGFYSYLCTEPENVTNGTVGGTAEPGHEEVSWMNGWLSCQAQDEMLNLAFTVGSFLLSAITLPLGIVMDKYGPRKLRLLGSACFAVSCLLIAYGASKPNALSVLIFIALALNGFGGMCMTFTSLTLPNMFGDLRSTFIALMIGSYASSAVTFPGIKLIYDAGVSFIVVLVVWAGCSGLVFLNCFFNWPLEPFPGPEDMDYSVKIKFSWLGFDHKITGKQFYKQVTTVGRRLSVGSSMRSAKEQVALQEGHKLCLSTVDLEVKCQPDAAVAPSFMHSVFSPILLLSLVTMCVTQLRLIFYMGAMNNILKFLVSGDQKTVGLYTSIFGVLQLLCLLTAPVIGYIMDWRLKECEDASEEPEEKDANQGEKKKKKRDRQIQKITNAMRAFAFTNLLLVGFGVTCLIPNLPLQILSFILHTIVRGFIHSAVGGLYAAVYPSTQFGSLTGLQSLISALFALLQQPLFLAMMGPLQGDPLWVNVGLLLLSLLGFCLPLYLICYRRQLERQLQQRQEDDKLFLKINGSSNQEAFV
In short: as §1

[20] = target: TAT1 (Homo sapiens, UniProt Q8TF71); assay: Xenopus oocyte expression system, L-[14C]tyrosine uptake by TAT1; assay type: cell-based; conditions: 1 and 10 µM compound; 50 µM substrate; 30 min; Na+-free
In short: as §2

[21] = target: LAT3 (Homo sapiens, UniProt O75387); assay: Xenopus oocyte expression system, L-[14C]leucine uptake by LAT3; assay type: cell-based; conditions: 1 and 10 µM compound; 50 µM substrate; 30 min
In short: as §1

[22] = target: T1, LAT1; assay: Xenopus oocyte expression system, L-[14C]leucine uptake by LAT1; assay type: cell-based; conditions: 50 µM substrate, 30 min, Na+-free
In short: as §3
Target sequence in this assay (Q01650 whole entry): as the sequence (Q01650 whole entry) above
Target sequence in this assay (P08195 102-630 partner): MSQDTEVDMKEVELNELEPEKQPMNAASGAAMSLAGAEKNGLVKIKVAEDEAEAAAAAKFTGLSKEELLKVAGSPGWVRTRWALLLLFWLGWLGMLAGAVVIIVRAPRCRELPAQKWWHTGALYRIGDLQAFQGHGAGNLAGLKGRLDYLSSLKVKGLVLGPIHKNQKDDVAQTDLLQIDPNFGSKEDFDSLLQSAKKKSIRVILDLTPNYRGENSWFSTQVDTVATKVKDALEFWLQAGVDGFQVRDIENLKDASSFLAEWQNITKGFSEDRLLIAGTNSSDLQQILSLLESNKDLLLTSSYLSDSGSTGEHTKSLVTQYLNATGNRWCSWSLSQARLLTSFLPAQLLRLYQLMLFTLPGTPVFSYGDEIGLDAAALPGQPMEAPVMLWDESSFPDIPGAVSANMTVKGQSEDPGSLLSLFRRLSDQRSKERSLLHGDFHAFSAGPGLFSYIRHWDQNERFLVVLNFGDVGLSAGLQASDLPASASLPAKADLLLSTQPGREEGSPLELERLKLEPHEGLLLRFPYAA

[23] = target: LAT2 (Homo sapiens, UniProt Q9UHI5); assay: Xenopus oocyte expression system, L-[14C]alanine uptake by LAT2; assay type: cell-based; conditions: 1 and 10 µM compound; 50 µM substrate; 30 min
Chain of LAT2 (Q9UHI5 whole entry): as the sequence (Q9UHI5 whole entry) above
Chain of LAT2 (P08195 102-630 partner): as the sequence (P08195 102-630 partner) above
In short: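 Defolliculated Xenopus laevis oocytes were injected with polyadenylated human LAT2 cRNA (25 ng/oocyte) plus equimolar 4F2hc cRNA. Water-injected oocytes served as controls. After 2–4 days, oocytes took up 50 µM ¹⁴C-labelled substrate for 30 min at room temperature, with or without test compound, in ND96 (pH 7.5) or its Na⁺-free choline chloride version. Radioactivity was determined by liquid scintillation counting.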

[24] = target: y^+LAT1 (Homo sapiens, UniProt Q9UM01); assay: Xenopus oocyte expression system, L-[14C]leucine uptake by y+LAT1; assay type: cell-based; conditions: 1 and 10 µM compound; 50 µM substrate; 30 min; ND96
In short: as §3

[25] = test system: S2-LAT1 cells; conditions: LAT1-expressing cells; cited from earlier work
[26] = target: SNAT4 (Homo sapiens, UniProt Q969I6); assay: Xenopus oocyte expression system, L-[14C]alanine uptake by SNAT4; assay type: cell-based; conditions: 10 µM compound; 50 µM substrate; 30 min; ND96
In short: as §1

[27] = test system: HEK293-hLAT2 cells; assay: Cell proliferation assay; assay type: cell-based, human; conditions: 72 h, 0.003-30 µM
In short: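 HEK293 cells stably expressing human LAT2, kept under G418 selection at 37 °C and 5% CO₂, were seeded at 1.5 × 10³ cells/well on poly-D-lysine. Next day they were exposed to test compound for 72 h, and cell number was read with CCK-8. Inhibition was calculated as (C – T)/(C – T₀) × 100, with T₀ taken at 0 h. GI₅₀ is the concentration giving 50% inhibition. Mean ± S.D., n = 4.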

[28] = target: ASCT1 (Homo sapiens, UniProt P43007); assay: Xenopus oocyte expression system, L-[14C]alanine uptake by ASCT1; assay type: cell-based; conditions: 1 and 10 µM compound; 50 µM substrate; 30 min; ND96
In short: as §1

[29] = test system: LAT1, LAT2, LAT3, LAT4, B^0AT1, ATB^0,+; conditions: cited from earlier work

## Nc1cc(COc2c(Cl)cc(C[C@H](N)C(=O)O)cc2Cl)c2oc(-c3ccccc3)nc2c1 [nanvuranlat, (2S)-2-amino-3-[4-[(5-amino-2-phenyl-1,3-benzoxazol-7-yl)methoxy]-3,5-dichlorophenyl]propanoic acid]
[1]
  Temperature dependence of cell-associated radioactivity (transport by LAT1): not transported by LAT1
[2]
  Inhibition of ASCT2-mediated L-[14C]alanine uptake: no significant inhibition
[3]
  Inhibition of SNAT1-mediated L-[14C]alanine uptake: no significant inhibition
[4]
  GI50: 1830 ± 310 nM
[5]
  Primary endpoint (progression-free survival): met its primary endpoint of improving progression-free survival
[6]
  Inhibition of B0AT1-mediated L-[14C]leucine uptake: Neither compound inhibited
[7]
  Inhibition reduction rate: 29.8%
[8]
  Inhibition of SNAT3-mediated L-[14C]glutamine uptake: no significant inhibition
[9]
  Inhibition of SNAT5-mediated L-[14C]glutamine uptake: no significant inhibition
[10]
  Inhibition of b0,+-mediated L-[14C]cystine uptake: Neither compound inhibited
[11]
  Inhibition of SNAT2-mediated L-[14C]alanine uptake: no significant inhibition
[12]
  Growth inhibition of S2-LAT2 cells: minimal effects
[13]
  Metabolism: rapidly metabolized to its N-acetyl derivative in the liver
[14]
  Inhibition of y+LAT2-mediated L-[14C]leucine uptake: Neither compound inhibited
[15]
  Ki: 38.7 ± 5.1 nM
[15]; 0.1, 1 and 10 µM compound, 1 µM L-[14C]leucine, HEK293-hLAT1
  Inhibition of LAT1-mediated L-[14C]leucine uptake: inhibited LAT1 in a concentration-dependent manner
[15]; HEK293-hLAT1, L-[14C]leucine
  Mode of LAT1 inhibition (Lineweaver-Burk plot): competitive inhibitors
[16]
  Inhibition of LAT2-mediated L-[14C]alanine uptake: neither compound exhibited inhibitory effects on LAT2
[17]
  Inhibition of ATB0,+-mediated L-[14C]leucine uptake: Neither compound inhibited
[18]
  Safety profile in clinical trials: acceptable safety profile
[19]
  Inhibition of LAT4-mediated L-[14C]leucine uptake: no inhibitory effects
[20]
  Inhibition of TAT1-mediated L-[14C]tyrosine uptake: Neither compound inhibited
[21]
  Inhibition of LAT3-mediated L-[14C]leucine uptake: no inhibitory effects
[22]; 1 µM compound
  Inhibition of LAT1-mediated L-[14C]leucine uptake: significantly inhibited
[22]; 10 µM compound
  Inhibition of LAT1-mediated L-[14C]leucine uptake: significantly inhibited
[23]
  Inhibition of LAT2-mediated L-[14C]alanine uptake: neither nanvuranlat nor N-acetyl-nanvuranlat inhibited
[24]
  Inhibition of y+LAT1-mediated L-[14C]leucine uptake: Neither compound inhibited
[25]
  Growth inhibition of S2-LAT1 cells: potently inhibited the growth
[26]
  Inhibition of SNAT4-mediated L-[14C]alanine uptake: non-significant trend towards inhibition
[27]
  Inhibition of proliferation: neither compound exhibited an inhibitory effect
[28]
  Inhibition of ASCT1-mediated L-[14C]alanine uptake: no significant inhibition

## NC1(C(=O)O)CC2CCC1C2 (centres unmarked) [BCH]
[29]
  Transporters inhibited: inhibit not only all system L transporters (LAT1, LAT2, LAT3, LAT4) but also B^0AT1 (system B^0) and ATB^0,+ (system B^0,+)
